This note sets out measurements from ChEMBL document CHEMBL1144425, “Design of benzophenone-containing photoactivatable linear vasopressin antagonists: pharmacological and photoreactive properties” (J Med Chem, 2005).

A word on the Ki: it is a measure of affinity in units of concentration, obtained from inhibition or displacement. Low values mean higher affinity, high ones lower affinity.

Sequence of Vasopressin V1a receptor (Homo sapiens, UniProt P37288) (P37288 whole entry): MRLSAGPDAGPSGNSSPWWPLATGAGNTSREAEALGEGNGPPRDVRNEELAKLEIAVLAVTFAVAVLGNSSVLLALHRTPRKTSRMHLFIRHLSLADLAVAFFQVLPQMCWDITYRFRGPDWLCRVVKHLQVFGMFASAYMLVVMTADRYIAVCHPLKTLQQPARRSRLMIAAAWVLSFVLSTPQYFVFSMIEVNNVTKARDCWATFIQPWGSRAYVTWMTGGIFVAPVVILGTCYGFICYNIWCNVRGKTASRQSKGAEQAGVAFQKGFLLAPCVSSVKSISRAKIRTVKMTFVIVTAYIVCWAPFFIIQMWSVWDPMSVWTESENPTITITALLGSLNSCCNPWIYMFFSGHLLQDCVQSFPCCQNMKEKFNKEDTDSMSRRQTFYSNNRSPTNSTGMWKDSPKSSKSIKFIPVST

In one assay the target is Vasopressin V1a receptor (Rattus norvegicus, UniProt P30560). Description: Binding affinity against rat vasopressin V1a receptor.
Sequence of Vasopressin V1a receptor (Rattus norvegicus, UniProt P30560) (P30560 whole entry): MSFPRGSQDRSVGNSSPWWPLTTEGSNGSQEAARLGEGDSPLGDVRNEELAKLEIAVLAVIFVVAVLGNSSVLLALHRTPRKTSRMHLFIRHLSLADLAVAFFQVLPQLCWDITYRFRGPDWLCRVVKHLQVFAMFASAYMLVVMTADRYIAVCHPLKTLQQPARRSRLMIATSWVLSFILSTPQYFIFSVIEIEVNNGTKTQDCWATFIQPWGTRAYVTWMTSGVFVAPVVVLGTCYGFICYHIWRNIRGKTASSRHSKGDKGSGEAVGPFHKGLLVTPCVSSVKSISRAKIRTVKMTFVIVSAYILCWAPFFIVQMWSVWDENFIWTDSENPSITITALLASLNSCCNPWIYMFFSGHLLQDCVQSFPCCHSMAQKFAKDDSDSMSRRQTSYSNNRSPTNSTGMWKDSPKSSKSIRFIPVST
Details: not given
With `COc1ccc(C[C@@H](NC(=O)CCCc2ccc(N=[N+]=[N-])cc2)C(=O)N[C@@H](Cc2ccccc2)C(=O)N[C@@H](CCC(N)=O)C(=O)N[C@@H](CC(N)=O)C(=O)N[C@@H](CCCNC(=N)N)C(=O)N2CCC[C@H]2C(=O)N[C@@H](CCCNC(=N)N)C(=O)N[C@@H](Cc2ccc(O)c(I)c2)C(N)=O)cc1`, the Ki stood at 0.00018 µM. This counts as sub-nanomolar.

A further assay concerns the target Vasopressin V1a receptor (Homo sapiens, UniProt P37288). Nature of the assay: Binding affinity against human vasopressin V1a receptor expressed in CHO cells. In kind it is cell-based.
Details: not given
In a few lines: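 Competition binding on membranes of CHO cells expressing the human V1a receptor (2 to 3 µg protein). Each compound was tested at 10^-12 to 10^-6 M against a radioiodinated linear antagonist (45-80 pM). Incubation was 1 h at 30 °C in 50 mM Tris, 5 mM MgCl2, pH 7.4, with 1 mg/mL BSA, in triplicate, then GF/C filtration. Data were fitted by nonlinear least-squares regression.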
The compound `NC(=O)CC[C@H](NC(=O)[C@H](Cc1ccccc1)NC(=O)[C@@H](Cc1ccc(C(=O)c2ccccc2)cc1)NC(=O)Cc1ccccc1)C(=O)N[C@@H](CC(N)=O)C(=O)N[C@@H](CCCN=C(N)N)C(=O)N1CCC[C@H]1C(=O)N[C@@H](CCCN=C(N)N)C(=O)N[C@@H](Cc1ccc(O)c(I)c1)C(N)=O` displayed a Ki of 0.0008 µM. In other words, the sub-nanomolar range. Still for that read-out and setting: for `COc1ccc(C[C@@H](NC(=O)c2ccc(C(=O)c3ccccc3)cc2)C(=O)N[C@@H](Cc2ccccc2)C(=O)N[C@@H](CCC(N)=O)C(=O)N[C@@H](CC(N)=O)C(=O)N[C@@H](CCCN=C(N)N)C(=O)N2CCC[C@H]2C(=O)N[C@@H](CCCN=C(N)N)C(=O)N[C@@H](Cc2ccc(O)c(I)c2)C(N)=O)cc1` the value was 0.018 µM; for `N=C(N)NCCC[C@H](NC(=O)[C@@H]1CCCN1C(=O)[C@H](CCCNC(=N)N)NC(=O)[C@H](CC(N)=O)NC(=O)[C@H](CCC(N)=O)NC(=O)[C@H](Cc1ccccc1)NC(=O)[C@H](Cc1ccc(C(=O)c2ccccc2)cc1)NC(=O)Cc1ccccc1)C(=O)N[C@@H](Cc1ccc(O)c(I)c1)C(N)=O`, 0.0025 µM.

Staying with this assay, now noted: cho.
`N=C(N)NCCC[C@H](NC(=O)[C@@H]1CCCN1C(=O)[C@H](CCCNC(=N)N)NC(=O)[C@H](CC(N)=O)NC(=O)[C@H](CCC(N)=O)NC(=O)[C@H](Cc1ccccc1)NC(=O)[C@@H](N)Cc1ccc(C(=O)c2ccccc2)cc1)C(=O)N[C@@H](Cc1ccc(O)c(I)c1)C(N)=O` had a Ki of 0.148 µM. On the same count and under the same terms, for `COc1ccc(C[C@@H](NC(=O)C(N)Cc2ccc(C(=O)c3ccccc3)cc2)C(=O)N[C@@H](Cc2ccccc2)C(=O)N[C@@H](CCC(N)=O)C(=O)N[C@@H](CC(N)=O)C(=O)N[C@@H](CCCNC(=N)N)C(=O)N2CCC[C@H]2C(=O)N[C@@H](CCCNC(=N)N)C(=O)N[C@@H](Cc2ccc(O)c(I)c2)C(N)=O)cc1` (stereo not given in full) the value was 0.462 µM. For the compound `NC(=O)CC[C@H](NC(=O)[C@H](Cc1ccccc1)NC(=O)[C@H](N)Cc1ccc(C(=O)c2ccccc2)cc1)C(=O)N[C@@H](CC(N)=O)C(=O)N[C@@H](CCCN=C(N)N)C(=O)N1CCC[C@H]1C(=O)N[C@@H](CCCN=C(N)N)C(=O)N[C@@H](Cc1ccc(O)c(I)c1)C(N)=O`, the Ki worked out at 0.02 µM. The same measure, in the same setting: with `CC(=O)N[C@@H](Cc1ccc(C(=O)c2ccccc2)cc1)C(=O)N[C@@H](Cc1ccccc1)C(=O)N[C@@H](CCC(N)=O)C(=O)N[C@@H](CC(N)=O)C(=O)N[C@@H](CCCNC(=N)N)C(=O)N1CCC[C@H]1C(=O)N[C@@H](CCCNC(=N)N)C(=O)N[C@@H](Cc1ccc(O)c(I)c1)C(N)=O` the figure was 1.49 µM.

Regarding `CC(=O)N[C@H](Cc1ccc(C(=O)c2ccccc2)cc1)C(=O)N[C@@H](Cc1ccccc1)C(=O)N[C@@H](CCC(N)=O)C(=O)N[C@@H](CC(N)=O)C(=O)N[C@@H](CCCNC(=N)N)C(=O)N1CCC[C@H]1C(=O)N[C@@H](CCCNC(=N)N)C(=O)N[C@@H](Cc1ccc(O)c(I)c1)C(N)=O`, the Ki was determined as 0.024 µM. On the same count and under the same terms, with `COc1ccc(C[C@@H](NC(=O)CNC(=O)c2ccc(C(=O)c3ccccc3)cc2)C(=O)N[C@@H](Cc2ccccc2)C(=O)N[C@@H](CCC(N)=O)C(=O)N[C@@H](CC(N)=O)C(=O)N[C@@H](CCCCN)C(=O)N2CCC[C@H]2C(=O)N[C@@H](CCCNC(=N)N)C(=O)N[C@@H](Cc2ccc(O)c(I)c2)C(N)=O)cc1` the figure was 0.115 µM.
